Measured values taken from ChEMBL document CHEMBL4041482, “Synthesis, evaluation, and CoMFA study of fluoroquinophenoxazine derivatives as bacterial topoisomerase IA inhibitors” (Eur J Med Chem, 2017).
Converted amounts (≈) assume the structure as drawn.

How the values were obtained:
[1] = test system: Mycobacterium tuberculosis; assay: Antimycobacterial activity against Mycobacterium tuberculosis H37Rv after 7 days by microplate alamar blue assay; assay type: functional; conditions: 168 h
Escherichia coli [2] = assay: Antibacterial activity against Escherichia coli K12 MG1655 by microdilution method; assay type: functional; conditions: K-12 substr. MG1655
Outline: (§1)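 MICs determined by standard broth microdilution in cation-adjusted Mueller-Hinton Broth; E. coli BAS3023 carries an imp mutation conferring membrane permeability to small molecules, MG1655 K12 is wild type.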

Vero = assay: Cytotoxicity against African green monkey Vero cells assessed as reduction in cell viability after 72 hrs by MTS assay; assay type: cell-based; conditions: Chlorocebus sabaeus
[3] = Inhibition of recombinant Escherichia coli DNA gyrase expressed in Escherichia coli assessed as reduction in enzyme-mediated supercoiling of relaxed circular DNA preincubated with enzyme followed by substrate addition measured after 30 mins by agarose gel electrophoresis method
Escherichia coli [4] = assay: Antibacterial activity against Escherichia coli BAS3023 harboring imp mutant by microdilution method; assay type: functional; outline: as §1
[5] = Inhibition of recombinant Escherichia coli topoisomerase 1a expressed in Escherichia coli assessed as reduction in enzyme-mediated relaxation of supercoiled pBAD/Thio DNA preincubated with enzyme followed by substrate addition measured after 30 mins by ethidium bromide staining based agarose gel electrophoresis method
Bacillus spizizenii = assay: Antibacterial activity against Bacillus subtilis ATCC 6633 by microdilution method; assay type: functional
Outline: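 Broth microdilution per standard protocol in cation-adjusted Mueller-Hinton broth; MIC taken as lowest inhibiting concentration.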

[6] = Inhibition of human topoisomerase type 1B assessed as reduction in enzyme-mediated relaxation of supercoiled pBAD/Thio DNA after 30 mins by agarose gel electrophoresis method
Outline: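 Human topoisomerase I, 0.5 U, in manufacturer's reaction buffer; enzyme mixed with compound before 200 ng supercoiled pBAD/Thio plasmid added, 20 μL final. 37 °C for 30 minutes; stopped with SDS/bromophenol blue/glycerol buffer; agarose gel electrophoresis read-out.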

[7] = target: DNA topoisomerase 2-alpha (Homo sapiens, UniProt P11388); assay: Inhibition of human topoisomerase-2alpha assessed as reduction in enzyme-mediated decatenation using kinetoplast DNA as substrate after 15 mins by ethidium bromide staining based agarose gel electrophoresis method
[8] = Selectivity index, ratio of IC50 for African green monkey Vero cells to MIC for Mycobacterium tuberculosis H37Rv; assay type: toxicity
Outline: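 SI computed as cytotoxic IC50 against Vero cells divided by MIC against M. tuberculosis; Mtb MIC from modified microplate Alamar blue assay.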

[9] = Solubility in DMSO-d6 solvent by 1H NMR method; assay type: physicochemical
[10] = Inhibition of recombinant Escherichia coli topoisomerase 1a expressed in Escherichia coli assessed as reduction in enzyme-mediated relaxation of supercoiled pBAD/Thio DNA preincubated with enzyme followed by substrate addition measured after 30 mins by high-throughput screening assay
[11] = Stability of the compound in DMSO-d6 solvent after several weeks by 1H NMR method; assay type: physicochemical
[12] = Stability of the compound in DMSO-d6 solvent after several weeks by HPLC method; assay type: physicochemical

DNA topoisomerase 2-alpha, sequence (P11388 whole entry): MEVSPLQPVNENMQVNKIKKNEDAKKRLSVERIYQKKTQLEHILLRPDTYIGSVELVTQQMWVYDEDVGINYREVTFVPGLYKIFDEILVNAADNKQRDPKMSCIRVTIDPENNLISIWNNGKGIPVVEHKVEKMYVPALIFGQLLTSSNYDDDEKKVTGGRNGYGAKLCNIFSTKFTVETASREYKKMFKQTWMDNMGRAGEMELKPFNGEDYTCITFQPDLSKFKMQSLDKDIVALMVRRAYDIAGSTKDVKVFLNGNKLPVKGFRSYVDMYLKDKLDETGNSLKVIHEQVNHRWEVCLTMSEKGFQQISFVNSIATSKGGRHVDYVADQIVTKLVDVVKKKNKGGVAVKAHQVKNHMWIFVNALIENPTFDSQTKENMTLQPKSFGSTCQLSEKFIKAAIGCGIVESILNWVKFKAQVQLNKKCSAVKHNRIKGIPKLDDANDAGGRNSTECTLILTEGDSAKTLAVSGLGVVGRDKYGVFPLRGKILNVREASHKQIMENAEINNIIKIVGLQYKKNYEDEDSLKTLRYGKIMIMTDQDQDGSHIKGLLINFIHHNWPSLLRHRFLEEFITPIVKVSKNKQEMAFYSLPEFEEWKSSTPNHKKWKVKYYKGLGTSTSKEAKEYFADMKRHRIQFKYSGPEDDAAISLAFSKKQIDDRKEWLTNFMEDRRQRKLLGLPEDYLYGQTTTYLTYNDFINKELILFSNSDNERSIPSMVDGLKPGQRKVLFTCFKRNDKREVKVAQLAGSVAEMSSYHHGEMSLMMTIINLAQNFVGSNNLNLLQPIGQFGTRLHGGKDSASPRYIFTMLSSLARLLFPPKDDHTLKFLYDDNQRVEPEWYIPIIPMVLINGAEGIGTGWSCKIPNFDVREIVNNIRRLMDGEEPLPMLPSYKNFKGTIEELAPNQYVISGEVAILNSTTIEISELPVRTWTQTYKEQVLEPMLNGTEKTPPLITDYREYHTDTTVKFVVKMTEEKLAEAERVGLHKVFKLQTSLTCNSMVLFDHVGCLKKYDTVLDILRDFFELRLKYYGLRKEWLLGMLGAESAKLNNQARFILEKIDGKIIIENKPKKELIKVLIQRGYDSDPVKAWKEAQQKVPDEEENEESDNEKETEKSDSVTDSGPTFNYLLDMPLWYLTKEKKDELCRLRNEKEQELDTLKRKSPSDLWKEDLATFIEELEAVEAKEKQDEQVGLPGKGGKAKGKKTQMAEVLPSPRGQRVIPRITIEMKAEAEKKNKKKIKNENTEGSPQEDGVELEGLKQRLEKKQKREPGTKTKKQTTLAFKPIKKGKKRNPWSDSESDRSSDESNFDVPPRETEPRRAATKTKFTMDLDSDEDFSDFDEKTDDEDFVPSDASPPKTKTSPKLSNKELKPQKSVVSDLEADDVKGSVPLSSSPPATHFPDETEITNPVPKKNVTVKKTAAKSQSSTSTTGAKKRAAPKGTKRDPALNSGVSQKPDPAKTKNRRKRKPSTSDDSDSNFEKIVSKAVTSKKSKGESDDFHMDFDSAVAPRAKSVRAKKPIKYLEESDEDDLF

SMILES	MIC [1]	MIC (Escherichia coli [2])	IC50 (Vero)	IC50 [3]	MIC (Escherichia coli [4])	IC50 [5]	pIC50 [5]	MIC (Bacillus spizizenii)	IC50 [6]	IC50 [7]	Selectivity Index [8]	solubility [9]	IC50 [10]	Stability [11]	Stability [12]
Nc1ccc2c(c1)Oc1c(N3CCOCC3)c(F)cc3c(=O)c(C(=O)O)cn-2c13	3.5 µM (≈ 1.39 µg/mL)	> 200 µM	24.7 µM	7.8 µM	0.19 to 0.39 µM (≈ 0.0755 to 0.155 µg/mL)	0.97 µM	6.01	0.19 µM (≈ 0.0755 µg/mL)							
Nc1ccc2c(c1)Oc1c(NCCN3CCOCC3)c(F)cc3c(=O)c(C(=O)O)cn-2c13	21.6 µM (≈ 9.51 µg/mL)	> 200 µM	43 µM	15.6 to 31.2 µM	0.78 µM (≈ 0.344 µg/mL)			1.56 µM (≈ 0.687 µg/mL)	7.8 to 15.6 µM						
CCOC(=O)c1cn2c3c(c(N4CCN(C)CC4)c(F)cc3c1=O)Oc1cc([N+](=O)[O-])ccc1-2		> 200 µM			25 µM (≈ 11.7 µg/mL)	1.95 µM	5.71	50 µM (≈ 23.4 µg/mL)							
CCOC(=O)c1cn2c3c(c(F)c(F)cc3c1=O)Oc1cc(C#N)ccc1-2		> 200 µM			> 200 µM	31.2 µM	4.51	200 µM (≈ 73.7 µg/mL)							
N[C@H]1CCN(c2c(F)cc3c(=O)c(C(=O)O)cn4c3c2Oc2cc([N+](=O)[O-])ccc2-4)C1	> 50 µM	> 200 µM	> 50 µM	3.9 µM	1.56 µM (≈ 0.665 µg/mL)	0.48 µM	6.32	0.78 µM (≈ 0.333 µg/mL)	7.8 µM	1.95 to 3.9 µM					
Nc1ccc2c(c1)Oc1c(NC3CCCCC3)c(F)cc3c(=O)c(C(=O)O)cn-2c13		> 200 µM			25 µM (≈ 10.2 µg/mL)	3.9 µM	5.41	12.5 µM (≈ 5.12 µg/mL)							
O=C(O)c1cn2c3c(c(F)c(F)cc3c1=O)Oc1cc(C(F)(F)F)ccc1-2		> 200 µM			> 200 µM	125 to 250 µM	3.61	25 µM (≈ 9.58 µg/mL)							
CC(=O)c1ccc2c(c1)Oc1c(F)c(F)cc3c(=O)c(C(=O)O)cn-2c13		> 200 µM			> 200 µM	15.6 µM	4.81	> 200 µM							
CCCCCCNc1c(F)cc2c(=O)c(C(=O)O)cn3c2c1Oc1cc(N)ccc1-3		> 200 µM			> 200 µM	15.6 µM	4.81	> 200 µM							
CN1CCN(c2c(F)cc3c(=O)c(C(=O)O)cn4c3c2Oc2cc(N)ccc2-4)CC1				15.6 to 31.2 µM		0.48 µM	6.32		15.6 µM	3.9 to 7.8 µM					
Nc1ccc2c(c1)Oc1c(NC34CC5CC(CC(C5)C3)C4)c(F)cc3c(=O)c(C(=O)O)cn-2c13	38.4 µM (≈ 17.7 µg/mL)	> 200 µM	30.7 µM		3.12 µM (≈ 1.44 µg/mL)	3.9 to 7.8 µM	5.23	12.5 µM (≈ 5.77 µg/mL)			0.8				
Nc1ccc2c(c1)Oc1c(N3CC[C@H](N)C3)c(F)cc3c(=O)c(C(=O)O)cn-2c13		> 200 µM	> 63.1 µM		1.56 µM (≈ 0.618 µg/mL)	0.48 to 0.97 µM	6.14	6.25 µM (≈ 2.48 µg/mL)							
CCOC(=O)c1cn2c3c(c(F)c(F)cc3c1=O)Oc1cc(C(F)(F)F)ccc1-2		> 200 µM			> 200 µM	125 to 250 µM	3.6	> 200 µM							
Nc1ccc2c(c1)Oc1c(N3CC[C@@H](N)C3)c(F)cc3c(=O)c(C(=O)O)cn-2c13	> 63.1 µM		> 63.1 µM		6.25 µM (≈ 2.48 µg/mL)	0.48 to 0.97 µM	6.14	12.5 µM (≈ 4.95 µg/mL)							
O=C(O)c1cn2c3c(c(F)c(F)cc3c1=O)Oc1cc([N+](=O)[O-])ccc1-2		200 µM (≈ 72 µg/mL)			0.78 µM (≈ 0.281 µg/mL)	15.6 µM	4.81	12.5 µM (≈ 4.5 µg/mL)							
CC(=O)Nc1ccc2c(c1)Oc1c(F)c(F)cc3c(=O)c(C(=O)O)cn-2c13		> 200 µM			> 200 µM	7.8 µM	5.11	> 200 µM							
CN1CCN(c2c(F)cc3c(=O)c(C(=O)O)cn4c3c2Oc2cc([N+](=O)[O-])ccc2-4)CC1	19 µM (≈ 8.37 µg/mL)	100 µM (≈ 44 µg/mL)	95 µM	62.5 to 125 µM	1.56 µM (≈ 0.687 µg/mL)	1.95 µM	5.71	0.78 µM (≈ 0.344 µg/mL)	31.2 µM						
Nc1ccc2c(c1)Oc1c(NC3CCCC3)c(F)cc3c(=O)c(C(=O)O)cn-2c13		> 200 µM			25 µM (≈ 9.88 µg/mL)	3.9 µM	5.41	12.5 µM (≈ 4.94 µg/mL)							
CC1CCN(c2c(F)cc3c(=O)c(C(=O)O)cn4c3c2Oc2cc(N)ccc2-4)CC1		> 200 µM			3.12 µM (≈ 1.28 µg/mL)	3.9 µM	5.41	0.78 µM (≈ 0.319 µg/mL)							
N#Cc1ccc2c(c1)Oc1c(F)c(F)cc3c(=O)c(C(=O)O)cn-2c13		> 200 µM			200 µM (≈ 68 µg/mL)	31.2 µM	4.51	> 200 µM							
CC(C)(C)OC(=O)N[C@H]1CCN(c2c(F)cc3c(=O)c(C(=O)O)cn4c3c2Oc2cc(N)ccc2-4)C1		> 200 µM				3.9 µM	5.41	12.5 µM (≈ 6.21 µg/mL)							
O=C(O)c1cn2c3c(c(F)c(F)cc3c1=O)Oc1cc([N+](=O)[O-])c(Cl)cc1-2	29 µM (≈ 11.4 µg/mL)	50 µM (≈ 19.7 µg/mL)	> 127 µM	62.5 µM	0.39 µM (≈ 0.154 µg/mL)	31.2 µM	4.51	3.12 µM (≈ 1.23 µg/mL)	31.2 µM						
CCOC(=O)c1cn2c3c(c(F)c(F)cc3c1=O)Oc1cc([N+](=O)[O-])ccc1-2		> 200 µM			50 µM (≈ 19.4 µg/mL)	15.6 µM	4.81	25 µM (≈ 9.71 µg/mL)							
O=C(O)c1cn2c3c(c(N4CCNCC4)c(F)cc3c1=O)Oc1cc([N+](=O)[O-])ccc1-2		> 200 µM			> 200 µM	3.9 µM	5.41	> 200 µM							
Nc1ccc2c(c1)Oc1c(N3CCC(N4CCCCC4)CC3)c(F)cc3c(=O)c(C(=O)O)cn-2c13	2.5 µM (≈ 1.2 µg/mL)	> 200 µM	24.4 µM	15.6 µM	0.39 to 0.78 µM (≈ 0.187 to 0.373 µg/mL)	0.48 µM		1.56 µM (≈ 0.746 µg/mL)	3.9 µM						
Nc1ccc2c(c1)Oc1c(N3CCNCC3)c(F)cc3c(=O)c(C(=O)O)cn-2c13		> 200 µM	> 126 µM	7.8 to 15.6 µM	0.39 µM (≈ 0.155 µg/mL)	0.24 µM	6.62		7.8 µM	1.95 to 3.9 µM					
Nc1ccc2c(c1)Oc1c(NCCc3ccccc3)c(F)cc3c(=O)c(C(=O)O)cn-2c13		> 200 µM			50 µM (≈ 21.6 µg/mL)	3.9 µM	5.41	25 to 50 µM (≈ 10.8 to 21.6 µg/mL)							
Nc1ccc2c(c1)Oc1c(F)c(F)cc3c(=O)c(C(=O)O)cn-2c13		> 200 µM		> 125 µM	0.78 to 1.56 µM (≈ 0.258 to 0.515 µg/mL)	1.95 µM	5.71		31.3 µM	> 500 µM		Insoluble	0.8 to 2 µM	Stable	Stable
